{
  "source": "ChEMBL document CHEMBL1130326",
  "about": "“Anti-Helicobacter pylori agents. 1. 2-(Alkylguanidino)-4-furylthiazoles and related compounds” (1997)",
  "key": {"Cavia porcellus": {"organism": "Cavia porcellus", "assay": "inhibition of the histamine stimulated […] response in the isolated guinea pig right atrium at 1x 10 e-6 g/mL", "format": "functional, Cardiac atrium", "how_it_was_run": "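Isolated atrium; beating rate and contraction amplitude recorded via transducer and polygraph. Histamine hydrochloride 1 × 10^-6 g/mL added to bath and rate increase measured. Percent inhibition from histamine-induced rate increases before versus 30 min after compound.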"}, "Helicobacter pylori [1]": {"system": "Helicobacter pylori", "assay": "Evaluated for antimicrobial activity against Helicobacter pylori", "format": "functional", "how_it_was_run": "(§1)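 Agar dilution. Test strain precultured on Brucella agar with 3% horse serum and 2% starch, 37 °C, 3 days. Suspended in buffered saline to McFarland no. 1, diluted 10²-fold, then spotted by multipoint replicator onto Brucella agar plus 7% lysed horse blood carrying serial 2-fold drug dilutions. Incubated 37 °C, 3 days, 10% CO₂. MIC taken as lowest concentration stopping macroscopic colonial growth.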"}, "Rattus norvegicus": {"system": "Rattus norvegicus", "assay": "inhibition of histamine stimulated gastric secretion in lumen perfused stomach of anesthetized rats at 1 mg/kg intravenously", "format": "functional", "conditions": "route intravenous", "how_it_was_run": "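Abdomen opened; gastric lumen perfused with saline throughout. Secretion stimulated by iv histamine infusion, 3 mg/kg/h. Perfusate acid titrated with 25 mM NaOH by autotitrator. n = 2.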"}, "Helicobacter pylori [2]": {"system": "Helicobacter pylori", "assay": "minimum inhibitory concentration was determined against Helicobacter pylori. the value in parentheses is range", "format": "functional, organism-based", "how_it_was_run": "as §1, with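 “growth. Mean and range from 10 strains (8001, 8003, 8004, 8007, 8008, 8009, 8011, 9005, FP1530, FP1532).” for “growth.”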"}},
  "data": [
    {"compound": "CCCCNC(=O)Nc1nc(-c2ccc(CNC(C)=O)o2)cs1", "values": [
      {"measurement": "Inhibition", "setting": "Cavia porcellus", "value": 0, "unit": "%"},
      {"measurement": "MIC", "setting": "Helicobacter pylori [1]", "value": "> 100", "unit": "µg/mL"},
      {"measurement": "inhibition in vivo at 1 mg/kg", "setting": "Rattus norvegicus", "value": 9, "unit": "%"}
    ]},
    {"compound": "C/N=C(\\N)Nc1nc(-c2ccc(CNC(C)=O)o2)cs1", "values": [
      {"measurement": "Inhibition", "setting": "Cavia porcellus", "value": 25, "unit": "%"},
      {"measurement": "MIC", "setting": "Helicobacter pylori [1]", "value": 12.5, "unit": "µg/mL"},
      {"measurement": "inhibition in vivo at 1 mg/kg", "setting": "Rattus norvegicus", "value": 24, "unit": "%"}
    ]},
    {"compound": "CN/C(=N\\CCSCc1nc[nH]c1C)NC#N", "note": "[CIMETIDINE]", "values": [
      {"measurement": "Inhibition", "setting": "Cavia porcellus", "value": 43, "unit": "%"},
      {"measurement": "MIC", "setting": "Helicobacter pylori [1]", "value": 1130, "unit": "µg/mL"},
      {"measurement": "inhibition in vivo at 1 mg/kg", "setting": "Rattus norvegicus", "value": 53, "unit": "%"}
    ]},
    {"compound": "CC/N=C(\\N)Nc1nc(-c2ccc(CNC(C)=O)o2)cs1", "values": [
      {"measurement": "Inhibition", "setting": "Cavia porcellus", "value": 51, "unit": "%"},
      {"measurement": "MIC", "setting": "Helicobacter pylori [1]", "value": 3.13, "unit": "µg/mL"},
      {"measurement": "inhibition in vivo at 1 mg/kg", "setting": "Rattus norvegicus", "value": 79, "unit": "%"}
    ]},
    {"compound": "CCC/N=C(\\N)Nc1nc(-c2ccc(CNC(C)=O)o2)cs1", "values": [
      {"measurement": "Inhibition", "setting": "Cavia porcellus", "value": 81, "unit": "%"},
      {"measurement": "MIC", "setting": "Helicobacter pylori [1]", "value": 1.67, "unit": "µg/mL"},
      {"measurement": "inhibition in vivo at 1 mg/kg", "setting": "Rattus norvegicus", "value": 97, "unit": "%"}
    ]},
    {"compound": "CC(=O)NCc1ccc(-c2csc(N/C(N)=N/C(C)C)n2)o1", "values": [
      {"measurement": "Inhibition", "setting": "Cavia porcellus", "value": 27, "unit": "%"},
      {"measurement": "MIC", "setting": "Helicobacter pylori [1]", "value": 2.9, "unit": "µg/mL"},
      {"measurement": "inhibition in vivo at 1 mg/kg", "setting": "Rattus norvegicus", "value": 32, "unit": "%"}
    ]},
    {"compound": "Cc1ncc([N+](=O)[O-])n1CCO", "note": "[METRONIDAZOLE]", "values": [
      {"measurement": "MIC", "setting": "Helicobacter pylori [1]", "value": 5.4, "unit": "µg/mL"}
    ]},
    {"compound": "CC(=O)NCc1ccc(-c2csc(CN(C)C)n2)o1", "values": [
      {"measurement": "Inhibition", "setting": "Cavia porcellus", "value": 6, "unit": "%"},
      {"measurement": "MIC", "setting": "Helicobacter pylori [1]", "value": "> 200", "unit": "µg/mL"},
      {"measurement": "inhibition in vivo at 1 mg/kg", "setting": "Rattus norvegicus", "value": 4, "unit": "%"}
    ]},
    {"compound": "CCCCCC/N=C(\\N)Nc1nc(-c2ccc(CNC(C)=O)o2)cs1", "values": [
      {"measurement": "Inhibition", "setting": "Cavia porcellus", "value": 79, "unit": "%"},
      {"measurement": "MIC", "setting": "Helicobacter pylori [1]", "value": 0.11, "unit": "µg/mL"},
      {"measurement": "inhibition in vivo at 1 mg/kg", "setting": "Rattus norvegicus", "value": 44, "unit": "%"}
    ]},
    {"compound": "CC(=O)NCc1ccc(-c2csc(NC3=NCCN3)n2)o1", "values": [
      {"measurement": "Inhibition", "setting": "Cavia porcellus", "value": 8, "unit": "%"},
      {"measurement": "MIC", "setting": "Helicobacter pylori [1]", "value": "> 100", "unit": "µg/mL"},
      {"measurement": "inhibition in vivo at 1 mg/kg", "setting": "Rattus norvegicus", "value": 18, "unit": "%"}
    ]},
    {"compound": "BISMUTH SUBCITRATE", "values": [
      {"measurement": "MIC", "setting": "Helicobacter pylori [2]", "value": 18, "unit": "µg/mL"}
    ]},
    {"compound": "CC(=O)NCc1ccc(-c2csc(/N=C(\\N)S)n2)o1", "values": [
      {"measurement": "Inhibition", "setting": "Cavia porcellus", "value": 0, "unit": "%"},
      {"measurement": "MIC", "setting": "Helicobacter pylori [1]", "value": "> 200", "unit": "µg/mL"},
      {"measurement": "inhibition in vivo at 1 mg/kg", "setting": "Rattus norvegicus", "value": 11, "unit": "%"}
    ]},
    {"compound": "CC(=O)NCc1ccc(-c2nc(N=C(N)N)sc2C)o1", "values": [
      {"measurement": "Inhibition", "setting": "Cavia porcellus", "value": 10, "unit": "%"},
      {"measurement": "MIC", "setting": "Helicobacter pylori [1]", "value": 76, "unit": "µg/mL"},
      {"measurement": "inhibition in vivo at 1 mg/kg", "setting": "Rattus norvegicus", "value": 3, "unit": "%"}
    ]},
    {"compound": "CCCC/N=C(\\N)Nc1nc(-c2ccc(CNC(C)=O)o2)cs1", "values": [
      {"measurement": "Inhibition", "setting": "Cavia porcellus", "value": 78, "unit": "%"},
      {"measurement": "MIC", "setting": "Helicobacter pylori [1]", "value": 0.21, "unit": "µg/mL"},
      {"measurement": "inhibition in vivo at 1 mg/kg", "setting": "Rattus norvegicus", "value": 45, "unit": "%"}
    ]}
  ]
}
